SMILES strings stand for the structures.

Holding throughout (type): functional
For assay [1], the system named is Mus musculus. In words: Antiexploratory activity (EXPL) of mice determined by an antimex activity meter, 50 mg/kg of dose was administered perorally; Moderate inhibition (51-71%). The note with it: route oral.
Assay [2] has as its system Mus musculus. In words: Antireserpine activity (RES) of mice after peroral administration of 50 mg/kg of compound; Moderate inhibition (51-71%). The note with it: route oral.
For assay [3], the system named is Mus musculus. Description: 3,4 -Dihydroxy phenylacetic acid (DOPAC) levels in mouse brain at 50 mg/kg dose. Summed up:
(§1)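 Male Std-ddY mice, 20-25 g, dosed orally with compound in 0.5% aqueous tragacanth. DOPAC was measured fluorometrically after purification by column chromatography on Sephadex G-10 and QAE-Sephadex. Brains from five mice per compound were pooled for each determination.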

Assay [4] relates to Mus musculus. Description: Antiexploratory activity (EXPL) of mice determined by an antimex activity meter, 100 mg/kg of dose was administered perorally; potent inhibition. The note with it: route oral.
Assay [5] has as its system Mus musculus. In words: Exploratory activity of mice determined by an antimex activity meter, when administered perorally. The following applies: po. An outline of the steps:
(§2)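 Male Std-ddY mice (20-25 g), five per dose; compound in 0.5% aqueous tragacanth given orally. Two hours later each mouse placed in an Animex activity meter cage and locomotor activity counted for 3 min. Mean suppression expressed as percent inhibition of control; ED50 by Litchfield-Wilcoxon.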

The subject of assay [6] is Mus musculus. In words: Inhibition of conditioned avoidance response in mice when administered perorally. The following applies: po. An outline of the steps: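 One-way active avoidance in male Std-ddY mice in a dark/light two-compartment box. Mice trained to move to the lit side on a warning stimulus to escape floor shock; groups of 10 avoiding at >80% in 10 trials. Compound po in 0.5% tragacanth. ED50 is the dose halving avoidance rate (Litchfield-Wilcoxon).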

The subject of assay [7] is Mus musculus. In words: Concentration of compound that causes catalepsy in the mice when administered perorally. The note with it: po. An outline of the steps: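 Male Std-ddY mice were dosed orally, vehicle 0.5% aqueous tragacanth. At 2 h, forepaws were placed on a rod 4.5 cm high. Failure to remove the paws within 30 s in three successive trials was scored cataleptic. ED50 was the dose giving catalepsy in 50% of mice (Litchfield-Wilcoxon).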

In assay [8] the test system is Mus musculus. Description: Exploratory activity of mice determined by an antimex activity meter, 10 mg/kg of dose was administered perorally. The note with it: route oral.
In assay [9] the test system is Canis familiaris. Description: Inhibition of apomorphine induced emesis in dogs when administered perorally. The following applies: Canis lupus familiaris, po. An outline of the steps: (§3)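 Beagle dogs (10-15 kg), groups of three, given compound po in a gelatin capsule; 2 h later apomorphine hydrochloride 0.3 mg/kg sc. Vomiting counted for 1 h; mean inhibition as percent of control. ED50 is the dose giving 50% inhibition of emesis, by Litchfield-Wilcoxon.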

Assay [10] deals with Mus musculus. Description: Concentration of compound that causes ptosis in the mice when administered perorally. The following applies: po. An outline of the steps: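 Five male Std-ddY mice per group were dosed orally in 0.5% aqueous tragacanth. At 2 h, eyelid closure was scored macroscopically (8 open to 0 fully closed). Group mean scores formed a dose-response curve. ED50 was the dose reducing the mean score to 50%.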

In another assay the test system is Rattus norvegicus. In words: Inhibition of self-stimulation response in rats when administered perorally. The following applies: po. Summed up: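 Male Wistar HLA rats (300-400 g) with chronic electrodes in the lateral posterior hypothalamus, lever-pressing steadily at 50-100/min. Self-stimulation counted for 10 min before and 2 h after oral dosing. ED50 is the dose causing ≥50% rate inhibition in half the rats (Litchfield-Wilcoxon).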

Assay [11] concerns Mus musculus. In words: The homovanillic acid (HVA) levels in mouse brain at 10 mg/kg of dose. Summed up: (§4)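 Mice dosed orally in 0.5% aqueous tragacanth; brains of five mice per compound pooled. Homovanillic acid measured in brain extracts and reported as brain level.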
Assay [12] deals with Mus musculus. Description: Antitremorine activity(TRM) of mice after peroral administration of 100 mg/kg of compound; Slight inhibition (31-50%). The following applies: route oral.
Assay [13] concerns Mus musculus. In words: Antimaximal electroshock seizure (MES) activity in mice after peroral administration of 100 mg/kg of compound; 0/5. The following applies: route oral.
For assay [14], the system named is Mus musculus. Description: The homovanillic acid (HVA) levels in mouse brain at 50 mg/kg of dose. Summed up: as §4
Assay [15] concerns Mus musculus. In words: Exploratory activity of mice determined by an antimex activity meter, 100 mg/kg of dose was administered perorally. The note with it: route oral. An outline of the steps:
as §2

Assay [16] concerns Mus musculus. In words: Antireserpine activity (RES) of mice after peroral administration of 100 mg/kg of compound; No inhibition. The following applies: route oral.
In assay [17] the test system is Canis familiaris. In words: Inhibition of apomorphine induced emesis in dogs at 1 mg/kg of dose. The following applies: Canis lupus familiaris. Summed up:
as §3

Assay [18] has as its system Mus musculus. Description: 3,4 -Dihydroxy phenylacetic acid (DOPAC) levels in mouse brain at 10 mg/kg dose. An outline of the steps: as §1
Assay [19] has as its system Mus musculus. In words: Antiexploratory activity (EXPL) of mice determined by an antimex activity meter, 50 mg/kg of dose was administered perorally; potent inhibition. The note with it: route oral.
In assay [20] the test system is Mus musculus. In words: Antireserpine activity (RES) of mice after peroral administration of 50 mg/kg of compound; No inhibition. The note with it: route oral.
In assay [21] the test system is Mus musculus. In words: Antiexploratory activity (EXPL) of mice determined by an antimex activity meter, 10 mg/kg of dose was administered perorally; Slight inhibition (31-50%). The following applies: route oral.
The test system of assay [22] is Mus musculus. In words: Exploratory activity of mice determined by an antimex activity meter, 50 mg/kg of dose was administered perorally. The note with it: Mus musculus, po. Summed up:
as §2

In assay [23] the test system is Mus musculus. In words: Antipentylene tetrazole activity was determined in mice when administered perorally. The following applies: po. An outline of the steps:
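Groups of five male Std-ddY mice received compound orally in 0.5% tragacanth, then pentylenetetrazole 175 mg/kg ip. Blockade of the tonic extensor component scored as anticonvulsant. ED50 was the dose protecting 50% of animals (Litchfield-Wilcoxon).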

Assay [24] deals with Mus musculus. Description: Antiexploratory activity (EXPL) of mice determined by an antimex activity meter,100 mg/kg of dose was administered perorally; Slight inhibition (31-50%).
Assay [25] has as its system Mus musculus. In words: Antimaximal electroshock seizure activity was determined in mice when administered perorally. The following applies: po. In general terms: Protection in the maximal electroshock model is a classic sign of anticonvulsant action.
In assay [26] the test system is Mus musculus. In words: Antitremorine activity(TRM) of mice after peroral administration of 100 mg/kg of compound; No inhibition. The note with it: route oral.
For assay [27], the system named is Mus musculus. In words: Antimaximal electroshock seizure (MES) activity in mice after peroral administration of 100 mg/kg of compound; 3/5. The following applies: route oral.
Assay [28] relates to Mus musculus. Description: Antimaximal electroshock seizure (MES) activity in mice after peroral administration of 100 mg/kg of compound; 5/5. The following applies: route oral.
The test system of assay [29] is Mus musculus. In words: Antimaximal electroshock seizure (MES) activity in mice after peroral administration of 10 mg/kg of compound; 0/5. The following applies: route oral.
For assay [30], the system named is Mus musculus. In words: Antitremorine activity(TRM) of mice after peroral administration of 100 mg/kg of compound; Moderate inhibition (51-71%). The note with it: route oral.
For assay [31], the system named is Mus musculus. Description: Antiexploratory activity (EXPL) of mice determined by an antimex activity meter,100 mg/kg of dose was administered perorally.

For the molecule `CN1CCN(C2=Nc3ccccc3CC=C2c2ccc(O)cc2)CC1`, the inhibition in vivo at 50 mg/kg in the assay on Mus musculus [1] and in the assay on Mus musculus [2] was 51% each time.

In the case of `Cl.Cl.OCCN1CCN(C2=Nc3ccccc3CC=C2c2ccc(Cl)cc2)CC1`, the Control with Mus musculus [3] is reported as 289%; in the assay on Mus musculus [11], 265%; with Mus musculus [14] it was 382%; with Mus musculus [18], 186%. The inhibition in vivo (usually the relative decrease from the control value, in per cent) at 100 mg/kg was > 71% with Mus musculus [4], 31% in the assay on Mus musculus [12], 57.3% in the assay on Mus musculus [15] and < 30% with Mus musculus [16]. Besides, the ED50 (as a rule, the midpoint of the dose-response relation) in the assay on Mus musculus [5] amounted to 73.1 mg/kg; with Mus musculus [6], 38.1 mg/kg; in the assay with Mus musculus [7], 66.8 mg/kg; in the assay on Canis familiaris [9], 0.19 mg/kg; with Mus musculus [10], 88.7 mg/kg; with Rattus norvegicus it was 25.4 mg/kg. This molecule also yielded an inhibition in vivo at 10 mg/kg with Mus musculus [8] of 40.8%. The Activity in the assay with Mus musculus [13] was 0. Further, the inhibition in vivo at 1 mg/kg with Canis familiaris [17] was found to be 95.5%.

As for `CN1CCN(C2=Nc3ccccc3CC=C2c2ccc(F)cc2)CC1.Cl.Cl`, the inhibition in vivo at 50 mg/kg is > 70% in the assay with Mus musculus [19], < 30% in the assay with Mus musculus [20] and 79.3% in the assay on Mus musculus [22]. The Control in the assay on Mus musculus [3] was found to be 306%; with Mus musculus [11] it was 197%; in the assay with Mus musculus [14], 400%; in the assay on Mus musculus [18], 188%. Also, the ED50 in the assay with Mus musculus [5] stood at 8.15 mg/kg; with Mus musculus [6], 14.6 mg/kg; in the assay with Mus musculus [7], 21.5 mg/kg; in the assay on Canis familiaris [9] it was 0.28 mg/kg; in the assay with Mus musculus [10], 61 mg/kg; in the assay with Rattus norvegicus it was 4.05 mg/kg. The inhibition in vivo at 10 mg/kg in the assay with Mus musculus [8] amounted to 43.3%; in the assay on Mus musculus [21], 31%. This molecule also registered an inhibition in vivo at 1 mg/kg in the assay on Canis familiaris [17] of 100%.

As to `Cc1ccc2c(c1)CC=C(c1ccccc1)C(N1CCN(CCO)CC1)=N2.O=C(O)/C=C/C(=O)O`, the ED50 is 39.4 mg/kg in the assay with Mus musculus [23] and 103 mg/kg in the assay on Mus musculus [25]. The Inhibition (commonly the drop in the measured response relative to a control, in per cent) in the assay with Mus musculus [24] is reported as 31%. Moreover, the inhibition in vivo at 100 mg/kg in the assay with Mus musculus [26] and in the assay on Mus musculus [16] was < 30% each time. In the assay with Mus musculus [27], this molecule yielded an Activity of 3.

Consider `CCc1ccc2c(c1)CC=C(c1ccccc1)C(N1CCN(CCO)CC1)=N2.Cl.Cl`, for which the Activity with Mus musculus [28] was 5; in the assay on Mus musculus [29] it was 0. Moreover, the inhibition in vivo at 100 mg/kg is 51% with Mus musculus [30] and < 30% with Mus musculus [16]. Moreover, the Inhibition with Mus musculus [31] was <30%.

Values taken from ChEMBL document CHEMBL1124216, “A novel class of potential central nervous system agents. 3-Phenyl-2-(1-piperazinyl)-5H-1-benzazepines” (1988).
